High-throughput results from PubChem BioAssay.
The list is not random: actives were taken first. Their share in the collection is about 4.5%.
GPR7 antag: antagonists of human GPR7 (neuropeptides B/W receptor 1); inhibition, % at 4.4 µM; AID 1861; GPR7-expressing cells, fluorescence antagonist assay; P48145; actives 1.1% (n = 290,000); in the data active means inhibition above about 16%, passing the limit was not always enough;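 further: cells stimulated with the agonist NPW; 0% = agonist with vehicle and 100% = vehicle without agonist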
OX1R antag-1: antagonists of human orexin 1 receptor (OX1R). actives 1.8% (n = 330,000). O43613. OX1R-expressing cells, FRET antagonist read-out. inhibition, % at 6.6 µM; in the data active means inhibition mostly above about 38%, no sharp cut-off; inactive means mostly below about 40%;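 further: 0% = agonist challenge alone and 100% = reference antagonist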
Target sequence (O43613 whole entry, looked up): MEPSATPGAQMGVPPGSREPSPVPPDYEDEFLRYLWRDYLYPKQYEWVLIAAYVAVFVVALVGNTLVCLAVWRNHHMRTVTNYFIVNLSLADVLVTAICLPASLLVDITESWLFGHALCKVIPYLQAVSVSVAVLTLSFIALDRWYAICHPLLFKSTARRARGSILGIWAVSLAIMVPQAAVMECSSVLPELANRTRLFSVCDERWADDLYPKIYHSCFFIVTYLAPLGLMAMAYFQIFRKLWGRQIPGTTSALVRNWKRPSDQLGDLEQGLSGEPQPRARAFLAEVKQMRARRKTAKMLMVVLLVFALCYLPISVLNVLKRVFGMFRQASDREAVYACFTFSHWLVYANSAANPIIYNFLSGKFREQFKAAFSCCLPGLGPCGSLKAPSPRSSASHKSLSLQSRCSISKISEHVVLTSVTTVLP
TAAR1 ag: agonists of human TAAR1 | activation, % at 3 µM | actives 0.99% (n = 360,000) | Q96RJ0 | CHO RD-HGA16 TAAR1, Fluo-8 calcium fluorescence; vehicle wells 0%, saturating PEA agonist 100%;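 active means activation above the mean activation of all test compounds in the run plus 3 SD, cut at about 38% in these data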
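test system = CHO RD-HGA16 cells carrying human TAAR1 plus Gα16 | schedule = 17-24 h seeding, 75 min 37 °C dye, 30 min RT | compound dosing = 3 µM single concentration | control set = DMSO and PEA EC100 | replicates = n 1 | signal = Fluo-8 fluorescence, 5 s baseline then 140 s kinetic read | measure = percent activation vs PEA EC100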
CHO parental Ca: signal in parental CHO cells, OX1R antagonist counter-screen; parental CHO-K1, ATP-induced calcium, Fluo-8 fluorescence; inhibition, % at 5.6 µM; actives 0.63% (n = 330,000);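 active means inhibition above that plate's mean sample inhibition plus 3 SD, cut at about 26% in these data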;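 further: 0% = ATP-challenged DMSO wells and 100% = DMSO wells without ATP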
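Test system: untransfected parental CHO cell line; also added: ATP stimulus; dosing: 5.6 µM, single dose; signal: calcium-sensitive Fluo-8 fluorescence; measure: percent inhibition of ATP-evoked calcium rise, normalized to controls; benchmarks: low control ATP plus DMSO, high control DMSO only; replication: one well per compound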
TAAR1 antag: antagonists of human TAAR1; Q96RJ0; CHO RD-HGA16 TAAR1, Fluo-8 calcium fluorescence, antagonist; inhibition, % at 3 µM; actives 1.5% (n = 360,000); AID 624466;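 active means inhibition above a per-plate cutoff, the mean inhibition of test compounds on that plate plus 3 SD, cut at about 49% in these data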;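 further: 0% = DMSO plus EC80 beta-PEA response and 100% = DMSO alone without agonist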
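Test system – hTAAR1-expressing CHO RD-HGA16 cells, Gα16-coupled · Reagent – β-PEA at EC80 concentration, post-compound challenge · Compound dosing – 3 µM, single point · Timing – 140 s kinetic read after compound, 140 s after agonist · Detection – Fluo-8 intracellular calcium dye fluorescence, real-time kinetic reads · Control set – DMSO and EC80 PEA controls · Repeats – n of 1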
OX1R antag-2: blocks the human orexin 1 receptor; O43613; CHO/OX1R cells, Fluo-8 calcium fluorescence, orexin A; actives 0.43% (n = 330,000); inhibition, % at 5 µM;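 active means inhibition above its plate's threshold, mean inhibition of all tested compounds on the plate plus 3 SD, cut at about 37% in these data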;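 further: 0% = orexin A challenge wells and 100% = SB-334867-A antagonist wells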
* marks the source's active call; other numbers are inactive results; . = no result shown.

SMILES | GPR7 antag | OX1R antag-1 | TAAR1 ag | CHO parental Ca | TAAR1 antag | OX1R antag-2
Cc1c(C)c2ccc(OC(C)C(=O)NCc3ccccn3)cc2oc1=O (stereo unspecified) | 0 | 11 | 1 | -13 | 5 | -9
Oc1cccc2cnccc12 | -8 | 31 | 12 | 1 | 0 | -7
CC(=O)N1CCN(c2nc3ccc([N+](=O)[O-])cc3s2)CC1 | -1 | 54* | 1 | 15 | -2 | 4
CC1CC(C)CN(CCCNC(=O)C2CCN(c3nnc(-n4cccc4)s3)CC2)C1 (stereo unspecified) | 20 | 12 | 1 | -15 | -3 | -13
CC(C)C[C@@H]1COc2cc(N3CCCC3)ccc2S(=O)(=O)N1 | . | . | 1 | . | -17 | .
O=C(N[C@@H](Cc1cccnc1)C(=O)N1CCC[C@H]1C(=O)NC1CCCC1)C1CC1 | . | . | 3 | . | 3 | .
Cc1ccn2cc(-c3cccc([N+](=O)[O-])c3)nc2c1 | -7 | 66* | -1 | -18 | 16 | -25
C[C@H]1CN([C@@H](C)CO)C(=O)c2cccc(NC(=O)Nc3ccc(C(F)(F)F)cc3)c2O[C@@H]1CN(C)Cc1ccc(Cl)c(Cl)c1 | . | 16 | 15 | -15 | 51* | -24
O=C(c1cc(-c2ccccc2O)on1)N1CCCCCC1 | 0 | 20 | 1 | 5 | -13 | -3
CCn1cc(C(=O)NCC2CCCO2)c(=O)c2cc(S(=O)(=O)N(C)C)ccc21 (stereo unspecified) | -13 | 1 | 1 | 1 | -26 | 3
CN(C)NC(=O)c1ccc([N+](=O)[O-])s1 | -9 | 67* | 0 | -9 | -1 | -19
CN1C(=O)c2cccc3c(Br)ccc(c23)C1=O | . | 18 | 0 | -7 | -34 | -19
CCC(OC(=O)CN1C(=O)C(=O)c2ccccc21)C(=O)Nc1ccccc1OC (stereo unspecified) | 12 | . | -1 | . | 15 | .
O=C(NCCNc1ccc([N+](=O)[O-])cc1C(F)(F)F)c1ccccc1F | -1 | 42 | 3 | 42* | 16 | 27
O=C(COC(=O)c1c2c(nc3ccccc13)CCN(Cc1ccccc1)C2)Nc1c(F)cccc1F | 5 | 43 | 13 | -4 | 39 | -1
COc1ccc(-n2c(O)c(/C=N/NS(=O)(=O)c3ccc(C)cc3)c3ccccc3c2=O)cc1OC | -15 | 10 | 21 | 2 | 42 | -1
COc1ccc(Nc2ccncc2[N+](=O)[O-])cc1 | -8 | 41* | 3 | 3 | 13 | -13
NS(=O)(=O)c1ccc(NN=C2CCCCC2)c([N+](=O)[O-])c1 | -7 | 73* | 2 | 17 | 6 | 7
CCCCn1c(N)c(N(CC(C)C)C(=O)c2cc(-c3ccc(F)cc3)nc3ccccc23)c(=O)[nH]c1=O | . | 12 | 0 | -13 | -36 | -32
CCC1CCCCN1C(=O)c1noc(C(C)C)c1[N+](=O)[O-] (stereo unspecified) | 19* | 24 | 5 | -3 | -7 | -19
O=C(C1CCN(S(=O)(=O)c2cccc3nsnc23)CC1)N1CCCCC1 | -7 | 44* | 2 | -2 | 2 | -14
CN(Cc1nccn1C)C(=O)c1cc(COc2ccc3ncccc3c2)on1 | -4 | 16 | 4 | 3 | 9 | -9
O=C(O)c1ccc([N+](=O)[O-])cc1 | . | . | 15 | . | -15 | .
CC(C)c1cccc(C2=CC(=O)C[C@H](c3ccc(F)cc3)C2)c1 | . | 16 | 6 | -27 | 52* | -6
CCN1CCN(CCNC(=O)c2ccc(/C=C3/Sc4ccccc4N(Cc4cccc(Cl)c4)C3=O)cc2)CC1 | 13 | 14 | 36 | -7 | 56* | 7
SMILES | GPR7 antag | OX1R antag-1 | TAAR1 ag | CHO parental Ca | TAAR1 antag | OX1R antag-2
C[C@@H]1CN([C@H](C)CO)C(=O)c2cc(NC(=O)Nc3ccc(C(F)(F)F)cc3)ccc2O[C@H]1CN(C)Cc1ccc(Cl)c(Cl)c1 | . | 0 | 2 | -13 | -21 | -37
Cc1ccc2nc3c(cc(C(=O)NCC4CCCO4)c(=N)n3C3CCCC3)c(=O)n2c1 (stereo unspecified) | -7 | 58* | -4 | -13 | 2 | -21
CCn1c(SCC(=O)c2cc(C)n(CC3CCCO3)c2C)nc2ccccc21 (stereo unspecified) | -4 | 77* | 17 | -8 | 15 | -21
Cc1cccc(Nc2nc(-c3ccccn3)cs2)n1 | -3 | 66* | 8 | -5 | 26 | 20
Cc1cc2c(cc1S(=O)(=O)N1CCN(c3ccc(Cl)cc3)CC1)OCCN2C | -2 | -7 | -2 | 2 | 2 | -23
CN1CCN(c2nc(-c3ccncc3)nc3ccccc23)CC1 | -8 | 23 | 6 | 4 | 0 | -12
